Measurements published in ChEMBL document CHEMBL3576822 (J Med Chem, 2015).
One block for each compound: values may come before it. Non-standard residues stand in square brackets, D forms with d. Residues, ends and D or L forms follow the SMILES beside them. ξ: configuration not given here. ξDap = NCC(N)C(=O)O

Key:
[1] = target: T1, Growth hormone secretagogue receptor type 1 (Homo sapiens, UniProt Q92847); test: Inverse agonist activity at human GHSR1a receptor expressed in COS-7 cells assessed as inositol phosphate accumulation after 2 hrs by anion exchange chromatography; type: functional, cell-based
T1 sequence (Q92847 whole entry): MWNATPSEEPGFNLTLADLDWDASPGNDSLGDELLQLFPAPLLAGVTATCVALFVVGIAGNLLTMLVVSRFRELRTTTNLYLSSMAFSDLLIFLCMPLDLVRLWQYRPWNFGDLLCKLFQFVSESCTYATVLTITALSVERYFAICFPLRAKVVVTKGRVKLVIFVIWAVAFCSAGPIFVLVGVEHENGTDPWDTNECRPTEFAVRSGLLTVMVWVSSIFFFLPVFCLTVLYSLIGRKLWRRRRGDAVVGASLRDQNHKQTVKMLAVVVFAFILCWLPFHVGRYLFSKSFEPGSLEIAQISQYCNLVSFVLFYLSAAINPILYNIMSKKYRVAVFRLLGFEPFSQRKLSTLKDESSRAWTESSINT

[2] = target: T2, Neuropeptide Y receptor type 2 (Homo sapiens, UniProt P49146); test: Agonist activity at human neuropeptide Y Y2 receptor expressed in COS-7 cells cotransfected with chimeric Gi/q protein assessed as inositol phosphate accumulation after 2 hrs by anion exchange chromatography; type: functional, cell-based
T2 sequence (P49146 whole entry): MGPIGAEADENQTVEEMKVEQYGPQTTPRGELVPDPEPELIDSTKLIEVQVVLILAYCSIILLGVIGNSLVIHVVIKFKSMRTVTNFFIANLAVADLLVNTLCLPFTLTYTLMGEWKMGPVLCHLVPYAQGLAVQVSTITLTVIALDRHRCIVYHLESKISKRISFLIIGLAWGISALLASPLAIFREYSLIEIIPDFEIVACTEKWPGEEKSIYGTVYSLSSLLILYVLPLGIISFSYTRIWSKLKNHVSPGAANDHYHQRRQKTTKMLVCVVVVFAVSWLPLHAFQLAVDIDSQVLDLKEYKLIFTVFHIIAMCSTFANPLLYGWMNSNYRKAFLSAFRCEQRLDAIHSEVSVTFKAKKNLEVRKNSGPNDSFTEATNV
Outline: (§1)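 Inositol phosphate turnover in COS-7 cells stably co-expressing human Y2 receptor and chimeric Gi/q protein; concentration-response curves, responses as % of maximum Y2 activity; SEM over two biological replicates.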

[3] = target: T3, Neuropeptide Y receptor type 2 (Homo sapiens) (UniProt P49146); test: Agonist activity at human neuropeptide Y Y2 receptor expressed in COS-7 cells cotransfected with chimeric Gi/q protein assessed as inositol phosphate accumulation after 2 hrs by anion exchange chromatography relative to control; type: functional, cell-based; outline: as §1
T3 sequence (whole entry): T2 sequence (P49146 whole entry)

[4] = target: T1, Growth hormone secretagogue receptor type 1; test: Inverse agonist activity at human GHSR1a receptor expressed in COS-7 cells assessed as inositol phosphate accumulation after 2 hrs by anion exchange chromatography relative to control; type: functional, cell-based
[5] = target: T4, Neuropeptide Y receptor type 1 (Homo sapiens) (UniProt P25929); test: Agonist activity at human neuropeptide Y Y1 receptor expressed in COS-7 cells cotransfected with chimeric Gi/q protein assessed as inositol phosphate accumulation at 1 uM after 2 hrs by anion exchange chromatography; type: functional, cell-based
T4 sequence (whole entry): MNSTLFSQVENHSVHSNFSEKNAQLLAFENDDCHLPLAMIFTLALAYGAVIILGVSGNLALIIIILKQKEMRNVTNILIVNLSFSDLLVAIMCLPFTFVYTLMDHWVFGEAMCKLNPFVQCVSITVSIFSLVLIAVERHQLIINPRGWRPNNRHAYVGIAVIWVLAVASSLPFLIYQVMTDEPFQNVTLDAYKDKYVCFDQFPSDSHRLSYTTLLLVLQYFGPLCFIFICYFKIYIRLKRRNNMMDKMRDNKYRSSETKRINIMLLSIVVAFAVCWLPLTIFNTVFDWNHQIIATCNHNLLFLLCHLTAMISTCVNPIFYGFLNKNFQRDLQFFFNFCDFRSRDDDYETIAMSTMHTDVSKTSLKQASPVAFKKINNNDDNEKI
Outline: (§2)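 COS-7 cells stably co-expressing the corresponding human Y receptor plus a chimeric Gi/q protein; single high concentration tested in inositol phosphate accumulation; response as % of NPY response at each receptor; SEM over two biological replicates.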

[6] = target: Neuropeptide Y receptor type 4 (Homo sapiens) (UniProt P50391); test: Agonist activity at human neuropeptide Y Y4 receptor expressed in COS-7 cells cotransfected with chimeric Gi/q protein assessed as inositol phosphate accumulation at 1 uM after 2 hrs by anion exchange chromatography; type: functional, cell-based; outline: as §2
Chain of Neuropeptide Y receptor type 4 (Homo sapiens) (P50391 whole entry): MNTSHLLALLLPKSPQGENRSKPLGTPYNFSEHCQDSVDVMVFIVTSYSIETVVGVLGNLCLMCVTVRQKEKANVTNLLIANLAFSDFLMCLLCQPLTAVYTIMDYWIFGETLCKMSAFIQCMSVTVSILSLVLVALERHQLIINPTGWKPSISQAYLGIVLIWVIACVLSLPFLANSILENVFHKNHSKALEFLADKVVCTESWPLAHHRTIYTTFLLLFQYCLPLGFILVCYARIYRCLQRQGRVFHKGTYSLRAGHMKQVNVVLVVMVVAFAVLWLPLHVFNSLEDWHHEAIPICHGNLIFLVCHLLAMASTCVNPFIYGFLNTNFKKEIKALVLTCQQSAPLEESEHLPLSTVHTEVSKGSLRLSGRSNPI

[7] = target: T5, Neuropeptide Y receptor type 5 (Homo sapiens) (UniProt Q15761); test: Agonist activity at human neuropeptide Y Y5 receptor expressed in COS-7 cells cotransfected with chimeric Gi/q protein assessed as inositol phosphate accumulation at 1 uM after 2 hrs by anion exchange chromatography; type: functional, cell-based; outline: as §2
T5 sequence (whole entry): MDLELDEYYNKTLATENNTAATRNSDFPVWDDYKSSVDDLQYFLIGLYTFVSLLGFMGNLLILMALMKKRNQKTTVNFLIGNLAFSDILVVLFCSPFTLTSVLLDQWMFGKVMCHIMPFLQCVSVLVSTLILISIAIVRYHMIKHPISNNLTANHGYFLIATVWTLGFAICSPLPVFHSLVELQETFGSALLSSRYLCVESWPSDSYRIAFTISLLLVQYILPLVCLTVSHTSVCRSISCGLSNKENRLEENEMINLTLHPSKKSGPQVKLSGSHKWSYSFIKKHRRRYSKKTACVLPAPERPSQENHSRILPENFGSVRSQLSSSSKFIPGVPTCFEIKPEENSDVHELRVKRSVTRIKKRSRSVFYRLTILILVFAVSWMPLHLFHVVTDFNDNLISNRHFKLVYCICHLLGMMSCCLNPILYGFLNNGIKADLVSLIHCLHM

[8] = target: T1, Growth hormone secretagogue receptor type 1; test: Displacement of [125I]ghrelin from human eYFP-fused ghrelin receptor expressed in COS7 cells after 75 mins by competitive receptor binding assay; type: cell-based, COS-7; conditions: cos-7
[9] = target: T2, Neuropeptide Y receptor type 2; test: Displacement of [125I]PYY from human neuropeptide Y Y2 receptor expressed in HEK293 cells cotransfected with eYFP fusion protein after 2 hrs by competitive receptor binding assay; type: cell-based; conditions: hek293
Outline: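 Competitive binding against 125I-PYY in HEK-293 cells stably expressing human Y2 receptor; concentration-response curves.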

SMILES: CC(=O)N[C@@H](CCCCN)C(=O)N[C@@H](CC(C)C)C(=O)N[C@@H](CCCNC(=N)N)C(=O)N[C@@H](Cc1cnc[nH]1)C(=O)N[C@@H](Cc1ccc(O)cc1)C(=O)N[C@@H](CC(C)C)C(=O)N[C@@H](CC(N)=O)C(=O)N[C@@H](CC(C)C)C(=O)N[C@@H](CC(C)C)C(=O)N[C@H](C(=O)N[C@@H](CCCNC(=N)N)C(=O)N[C@@H](CCC(N)=O)C(=O)N[C@@H](CCCNC(=N)N)C(=O)N[C@@H](Cc1ccc(O)cc1)C(N)=O)[C@@H](C)O (Ac-KLRHYLNLLTRQRY-NH2)
EC50 [1]: > 1000 nM
EC50 [2]: 0.5 nM
Efficacy [3]: 68%

SMILES: CC(=O)NC(CN)C(=O)N[C@@H](CC(C)C)C(=O)N[C@@H](CCCNC(=N)N)C(=O)N[C@@H](Cc1cnc[nH]1)C(=O)N[C@@H](Cc1ccc(O)cc1)C(=O)N[C@@H](CC(C)C)C(=O)N[C@@H](CC(N)=O)C(=O)N[C@@H](CC(C)C)C(=O)N[C@@H](CC(C)C)C(=O)N[C@H](C(=O)N[C@@H](CCCNC(=N)N)C(=O)N[C@@H](CCC(N)=O)C(=O)N[C@@H](CCCNC(=N)N)C(=O)N[C@@H](Cc1ccc(O)cc1)C(N)=O)[C@@H](C)O (some centres undefined) (Ac-[ξDap]LRHYLNLLTRQRY-NH2)
EC50 [2]: 0.4 nM
Efficacy [3]: 77%

SMILES: CC(=O)N[C@@H](CCCCNC(=O)CCNC(=O)[C@H](CC(N)=O)NC(=O)[C@H](CC(C)C)NC(=O)[C@@H](Cc1c[nH]c2ccccc12)NC(=O)[C@H](Cc1ccccc1)NC(=O)[C@@H](Cc1cccc2ccccc12)NC(=O)[C@@H](N)CCCCN)C(=O)N[C@@H](CC(C)C)C(=O)N[C@@H](CCCNC(=N)N)C(=O)N[C@@H](Cc1cnc[nH]1)C(=O)N[C@@H](Cc1ccc(O)cc1)C(=O)N[C@@H](CC(C)C)C(=O)N[C@@H](CC(N)=O)C(=O)N[C@@H](CC(C)C)C(=O)N[C@@H](CC(C)C)C(=O)N[C@H](C(=O)N[C@@H](CCCNC(=N)N)C(=O)N[C@@H](CCC(N)=O)C(=O)N[C@@H](CCCNC(=N)N)C(=O)N[C@@H](Cc1ccc(O)cc1)C(N)=O)[C@@H](C)O
EC50 [1]: 331 nM
Efficacy [4]: 74%

SMILES: CC(C)C[C@H](NC(=O)[C@@H](Cc1c[nH]c2ccccc12)NC(=O)[C@H](Cc1ccccc1)NC(=O)[C@H](Cc1cccc2ccccc12)NC(=O)[C@@H](N)CCCCN)C(=O)N[C@@H](CC(N)=O)C(=O)O
Efficacy [4]: 86%

SMILES: CC(=O)NC(CNC(=O)CCC(=O)N[C@@H](CCCCN)C(=O)N[C@@H](CCCCN)C(=O)N[C@@H](Cc1cccc2ccccc12)C(=O)N[C@@H](Cc1ccccc1)C(=O)N[C@H](Cc1c[nH]c2ccccc12)C(=O)N[C@@H](CC(C)C)C(=O)N[C@@H](CC(C)C)C(N)=O)C(=O)N[C@@H](CC(C)C)C(=O)N[C@@H](CCCNC(=N)N)C(=O)N[C@@H](Cc1cnc[nH]1)C(=O)N[C@@H](Cc1ccc(O)cc1)C(=O)N[C@@H](CC(C)C)C(=O)N[C@@H](CC(N)=O)C(=O)N[C@@H](CC(C)C)C(=O)N[C@@H](CC(C)C)C(=O)N[C@H](C(=O)N[C@@H](CCCNC(=N)N)C(=O)N[C@@H](CCC(N)=O)C(=O)N[C@@H](CCCNC(=N)N)C(=O)N[C@@H](Cc1ccc(O)cc1)C(N)=O)[C@@H](C)O (some centres undefined)
Efficacy [4]: 78%
Efficacy [3]: 82%
Efficacy [5]: < 25%
Efficacy [6]: < 25%
Efficacy [7]: 33%

SMILES: CC(=O)N[C@@H](CNC(=O)CCC(=O)N[C@@H](CCCCN)C(=O)N[C@@H](CCCCN)C(=O)N[C@H](Cc1cccc2ccccc12)C(=O)N[C@@H](Cc1ccccc1)C(=O)N[C@H](Cc1c[nH]c2ccccc12)C(=O)N[C@@H](CC(C)C)C(=O)N[C@@H](CC(C)C)C(N)=O)C(=O)N[C@@H](CC(C)C)C(=O)N[C@@H](CCCNC(=N)N)C(=O)N[C@@H](Cc1cnc[nH]1)C(=O)N[C@@H](Cc1ccc(O)cc1)C(=O)N[C@@H](CC(C)C)C(=O)N[C@@H](CC(N)=O)C(=O)N[C@@H](CC(C)C)C(=O)N[C@@H](CC(C)C)C(=O)N[C@H](C(=O)N[C@@H](CCCNC(=N)N)C(=O)N[C@@H](CCC(N)=O)C(=O)N[C@@H](CCCNC(=N)N)C(=O)N[C@@H](Cc1ccc(O)cc1)C(N)=O)[C@@H](C)O
EC50 ([1]; cos-7): 110 nM
EC50 ([2]; cos-7): 2 nM
IC50 [8]: 70.4 nM
IC50 [9]: 9.7 nM

SMILES: CC(C)C[C@H](NC(=O)[C@@H](Cc1c[nH]c2ccccc12)NC(=O)[C@H](Cc1ccccc1)NC(=O)[C@H](Cc1cccc2ccccc12)NC(=O)[C@@H](N)CCCCN)C(=O)N[C@@H](CCC(N)=O)C(=O)O
Efficacy [4]: 92%

SMILES: CC(C)C[C@H](NC(=O)[C@@H](Cc1c[nH]c2ccccc12)NC(=O)[C@H](Cc1ccccc1)NC(=O)[C@@H](Cc1cccc2ccccc12)NC(=O)[C@@H](N)CCCCN)C(=O)N[C@@H](CC(N)=O)C(=O)O
EC50 ([1]; cos-7): 189 nM

SMILES: CC(=O)N[C@@H](CCCCNC(=O)CCCCCNC(=O)[C@H](CC(N)=O)NC(=O)[C@H](CC(C)C)NC(=O)[C@@H](Cc1c[nH]c2ccccc12)NC(=O)[C@H](Cc1ccccc1)NC(=O)[C@@H](Cc1cccc2ccccc12)NC(=O)[C@@H](N)CCCCN)C(=O)N[C@@H](CC(C)C)C(=O)N[C@@H](CCCNC(=N)N)C(=O)N[C@@H](Cc1cnc[nH]1)C(=O)N[C@@H](Cc1ccc(O)cc1)C(=O)N[C@@H](CC(C)C)C(=O)N[C@@H](CC(N)=O)C(=O)N[C@@H](CC(C)C)C(=O)N[C@@H](CC(C)C)C(=O)N[C@H](C(=O)N[C@@H](CCCNC(=N)N)C(=O)N[C@@H](CCC(N)=O)C(=O)N[C@@H](CCCNC(=N)N)C(=O)N[C@@H](Cc1ccc(O)cc1)C(N)=O)[C@@H](C)O
EC50 [1]: 267 nM
Efficacy [4]: 64%

Further lines, results first:

Efficacy [4]: 88%
SMILES: CC(C)C[C@H](NC(=O)[C@H](CC(C)C)NC(=O)[C@@H](Cc1c[nH]c2ccccc12)NC(=O)[C@H](Cc1ccccc1)NC(=O)[C@H](Cc1cccc2ccccc12)NC(=O)[C@H](CCCCN)NC(=O)CCC(=O)O)C(N)=O

EC50 ([1]; cos-7): 29 nM
EC50 ([2]; cos-7): > 1000 nM
SMILES: CC(C)C[C@H](NC(=O)[C@H](CC(C)C)NC(=O)[C@@H](Cc1c[nH]c2ccccc12)NC(=O)[C@H](Cc1ccccc1)NC(=O)[C@@H](Cc1cccc2ccccc12)NC(=O)[C@H](CCCCN)NC(=O)CCC(=O)O)C(N)=O

EC50 ([1]; cos-7): 60.2 nM
EC50 ([2]; cos-7): > 1000 nM
SMILES: CC(C)C[C@H](NC(=O)[C@H](CC(C)C)NC(=O)[C@@H](Cc1c[nH]c2ccccc12)NC(=O)[C@H](Cc1ccccc1)NC(=O)[C@@H](Cc1cccc2ccccc12)NC(=O)[C@H](CCCCN)NC(=O)[C@H](CCCCN)NC(=O)CCC(=O)O)C(N)=O

Efficacy [4]: 84%
SMILES: CC(C)C[C@H](NC(=O)[C@H](CC(C)C)NC(=O)[C@@H](Cc1c[nH]c2ccccc12)NC(=O)[C@H](Cc1ccccc1)NC(=O)[C@H](Cc1cccc2ccccc12)NC(=O)[C@H](CCCCN)NC(=O)[C@H](CCCCN)NC(=O)CCC(=O)O)C(N)=O

EC50 ([1]; cos-7): 70.2 nM
EC50 ([2]; cos-7): > 1000 nM
SMILES: CC(C)C[C@H](NC(=O)[C@@H](Cc1c[nH]c2ccccc12)NC(=O)[C@H](Cc1ccccc1)NC(=O)[C@@H](Cc1cccc2ccccc12)NC(=O)[C@@H](N)CCCCN)C(=O)N[C@@H](CCC(N)=O)C(=O)O
